# Shown are actives, neighbours in structure and some others; about 12% of the full set was active somewhere.
# Arbovirus inh – antivirals against arbovirus infection, primary screen, cell-based, full library, 10K replicate subset; inhibition, % at 10 µM; AID 1251, 2008; arbovirus infection cell-based antiviral screen; hit rate 0.37% among 200,000; in the data active = inhibition above about 30%
# CHOP inhibitor – inhibitors of CHOP promoter induction, primary screen, cell-based, unfolded protein response, luciferase reporter; CHO-K1 CHOP-promoter luciferase, tunicamycin-induced, 15-18 h; inhibition, % at 10 µM; hit rate 3.8% among 220,000;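 active = compounds that reduced the stress-induced luciferase reporter signal by more than about 70% of percent inhibition, limit read from the data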;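 note: 0% = tunicamycin plus vehicle and 100% = wells without tunicamycin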
# Wee1 stabilizer – Wee1 degradation inhibitors, primary screen, cell-based, HeLa, Wee1K328M-luciferase, luminescence | reporter increase, % at 5 µM | Wee1-like protein kinase (Homo sapiens), P30291 | AID 1321, 2008 | hit rate 1.2% among 220,000 | HeLa Luc-Wee1K328M stability; 100% = proteasome inhibitor MG132 effect;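 active = activation above the mean of all tested compounds plus 3 SD, set per screening run, cut at about 8.8% in these data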;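 note: cells exposed to compound for 20 h before luminescence read; 0% = DMSO alone and 100% = MG132 at 30 µM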
# Target sequence (P30291 whole entry K328M): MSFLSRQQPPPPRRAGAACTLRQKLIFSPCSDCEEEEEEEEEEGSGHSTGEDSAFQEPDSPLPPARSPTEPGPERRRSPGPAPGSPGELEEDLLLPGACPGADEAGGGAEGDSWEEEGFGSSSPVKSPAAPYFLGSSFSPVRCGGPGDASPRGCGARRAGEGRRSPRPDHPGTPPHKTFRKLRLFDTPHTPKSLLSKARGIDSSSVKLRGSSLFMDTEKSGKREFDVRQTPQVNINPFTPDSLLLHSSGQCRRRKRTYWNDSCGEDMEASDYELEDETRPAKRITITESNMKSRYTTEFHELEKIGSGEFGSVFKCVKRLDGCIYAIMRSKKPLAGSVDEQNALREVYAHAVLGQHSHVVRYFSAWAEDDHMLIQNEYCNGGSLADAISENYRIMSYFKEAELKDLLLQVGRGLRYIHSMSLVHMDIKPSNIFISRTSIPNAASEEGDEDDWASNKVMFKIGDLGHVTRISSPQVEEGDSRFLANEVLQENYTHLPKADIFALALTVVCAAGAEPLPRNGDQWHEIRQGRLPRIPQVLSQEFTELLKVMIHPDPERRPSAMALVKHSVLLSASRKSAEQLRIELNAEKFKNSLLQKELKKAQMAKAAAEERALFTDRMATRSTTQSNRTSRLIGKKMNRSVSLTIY
# Rad51 HR inh – human RAD51 strand exchange inhibitors, primary screen, biochemical, fluorescence; AID 1385, 2008; hRad51 DNA strand exchange, fluorescence dequenching; inhibition, % at 10 µM; hit rate 0.085% among 200,000;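 active = inhibition above 40% at the single screening dose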;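 note: 0% = DMSO control wells and 100% = blanks with heterologous ssDNA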
#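 Test system: preformed human Rad51 ssDNA filaments. Compound dosing: single dose, 10 µM final compound. Incubation: filaments 15 min 37 °C, then compound 30 min. Technique: FRET fluorescence dequenching, excitation 485 nm, emission 520 nm. Read-out basis: percent inhibition from fluorescence, normalised to plate control and blank means. Benchmarks: plate controls and plate blanks.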
# PKD1 kinase inh – inhibitors of human PKD1 kinase, biochemical, fluorescence polarization. PKD1 kinase fluorescence polarization assay. AID 797, 2007. hit rate 0.056% among 200,000. inhibition, % (concentration not given with the values). Serine/threonine-protein kinase D1 (Homo sapiens), Q15139
# L major viab – Leishmania major promastigote growth inhibition, primary screen. Leishmania major promastigotes, resazurin fluorescence viability. inhibition, % at 10 µM. hit rate 9% among 200,000;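 note: promastigotes grown with compound for 44 hours at 28 °C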
# The depositor's hits bear a star; i = inactive; x = no result given. Cut-off read from the data, not from the text of the source, unless noted: active = inhibition above about 50%; inactive = the rest.
SMILES,Arbovirus inh,CHOP inhibitor,Wee1 stabilizer,Rad51 HR inh,PKD1 kinase inh,L major viab
COc1cccc(CN2CCCC(C(=O)c3ccc4c(c3)OCO4)C2)c1OC (stereo not drawn),5,8,4,3,3,90*
Cc1ccc(S(=O)(=O)N(CC(=O)N/N=C/c2ccccc2C(=O)O)c2cc(Cl)cc(Cl)c2)cc1,-10,58,-2,x,-7,-8
COc1ccc(C2CC(c3cccs3)=NN2C(=S)Nc2ccccc2)cc1OC (stereo not drawn),7,-3,4,-8,-14,71*
O=[N+]([O-])c1cccc(-c2nnc(C34CC5CC(CC(C5)C3)C4)o2)c1,13,41,-2,10,3,-8
CSc1nnc2ccc(-c3ccccn3)nn12,4,28,0,-1,0,0
Cc1ccc(S(=O)(=O)N2CCN(c3ccnc4cc(Cl)ccc34)CC2)cc1C,30*,34,-1,11,-3,12
CC(O/N=C/c1ccccc1OC(F)F)C(=O)Nc1cccc(S(=O)(=O)N2CCOCC2)c1 (stereo not drawn),4,-33,-1,-2,-11,51*
CCC1Sc2ccccc2N(CC(=O)NC2CCCCC2)C1=O (stereo not drawn),8,1,9.3*,-3,0,2
Cc1ccc(-n2[nH]c(C)c(/C=N/c3ccccn3)c2=O)cc1,-8,16,-1,-1,4,-7
COc1cccc(N2CCN(C(=O)CN(C)S(=O)(=O)c3ccc4c(c3)c(=O)n(C)c(=O)n4C)CC2)c1,6,-5,4,16,-10,5
Cc1cc(C(=O)Nc2c(F)c(F)c(F)c(F)c2F)n(-c2ccccc2)n1,6,-12,-1,8,-9,5
CCN(CC)C(=O)C1CCN(Cc2ccc(Br)cc2)CC1,8,26,-3,-2,0,92*
CCC1=C(OC(=O)c2ccccc2)C(C)(C)C(c2ccccc2)OC1=O (stereo not drawn),5,93*,-2,1,0,0
CC(=O)C1=C(C)NC(SCC(=O)Nc2nccs2)=C(C#N)C1c1ccccc1Cl (stereo not drawn),3,26,4,-7,-4,12
Cc1nc2ccccc2c2c(N)c3ccccc3n12,17,5,-2,8,-2,51*
COCCOC(=O)c1c(C)oc2ccc(O)c(CN3CCC(C)CC3)c12,4,1,-1,-3,3,-5
O=C(CCn1cnc(-c2ccccc2)c1-c1ccccc1)N/N=C/c1ccccc1O,-48,51,4,10,4,98*
O=C(NCc1n[nH]c(=S)n1-c1ccccc1)c1ccc(S(=O)(=O)N2CCOCC2)cc1,7,20,7,-11,-7,-6
CCOC(=O)c1oc2ccccc2c1CN1CCN(C)CC1,-1,8,2,-5,-6,-2
O=C(c1ccco1)N1CCN(c2cc(=O)n(-c3ccc(Cl)cc3)c(=O)[nH]2)CC1,16,13,-2,5,4,-7
Oc1ccc2ccccc2c1/C=N/Nc1ccccc1,-16,-9,0,0,-5,-8
CCOC(=O)c1c(C)n(C)c2ccc(OCC(O)Cn3nc(C)cc3C)cc12 (stereo not drawn),-12,11,1,-3,-8,86*
COc1ccc(/C=C/C(=O)NC(=S)NNC(=O)c2ccco2)cc1OC,x,34,-2,-2,x,x
Clc1ccc(-c2ccccc2)nn1,x,-6,1,2,x,x
O=C(NCC(=O)N(c1ccc(F)cc1)C(C(=O)NC1CCCC1)c1cccnc1)c1cccs1 (stereo not drawn),7,18,-3,x,-13,-1
Clc1cccc2c1Sc1ccccc1CC2N1CCNCC1 (stereo not drawn),-36,40,-2,15,13,100*
CCN(CC)CC(C)OC(=O)c1ccccc1Cl (stereo not drawn),2,1,-1,-11,-5,-3
COc1ccc(-c2nc(-c3ccc(NC(=O)c4ccncc4)cc3)no2)cc1OC,-8,72*,-3,6,-15,8
COc1ccc2[nH]cc(CCn3ccc(O)c(C/C=C/c4ccccc4)c3=O)c2c1,5,20,1,4,7,100*
O=C(O)CNC(=O)c1nc(-c2ccccc2)n(-c2ccccc2)n1,-1,13,4,6,-3,-4

# High-throughput results (PubChem BioAssay)
